Calls of active or inactive are those of the source. The calls are words filed in the database; no cut-off is given here. *1 amine or outer side, *2 acyl side, *3 side chain or, on linkers, in order; H or OH if unused. Where a SMILES comes first, the peptide text is derived from it. [ ]: non-standard residue; d: D form. The star is where a group is joined. X2 = CCc1ccc(-c2ccc(C[C@H](N[*:1])C(=O)[*:2])cc2)cc1; Biotin = O=C1N[C@H]2[C@H](CS[C@H]2CCCCC(=O)*)N1; X1 = O=C([C@H](Cc1ccc(C2CCCCC2)cc1)N[*:1])[*:2]; Bip = N[C@@H](Cc1ccc(-c2ccccc2)cc1)C(=O)O
Legend:
Type in all cases: cell-based
[1] = molecular target: T1, Integrin alpha-4/beta-7 (Mus musculus) (UniProt Q00651+P26011); assay: Inhibition of alpha4beta7 assessed as inhibition of Mn(2+)-activated adhesion of mouse TK-1 T cells to mouse MAdCAM-1 at 100 uM incubated for 1 hr by cell adhesion assay
How it was run: (§1)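 TK-1 cells (mouse AKR/Cum α4β7+/α4β1− CD8 T lymphoma), grown at 37 °C in RPMI 1640 with 10% FCS and 0.05 mM β-mercaptoethanol, were washed and held 1 h at room temperature in HBSS/10 mM Hepes with peptide. They were then activated with 2 mM MnCl₂ and added at 10⁶ cells/well to glass slides coated with mouse MAdCAM-1-Fc (10 μg/ml, FBS-blocked). Adhesion ran 30 min.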

[2] = molecular target: T1, Integrin alpha-4/beta-7 (Mus musculus); assay: Inhibition of alpha4beta7 assessed as inhibition of Mn(2+)-activated adhesion of mouse TK-1 T cells to mouse MAdCAM-1 at 50 uM incubated for 1 hr by cell adhesion assay; how it was run: as §1
[3] = molecular target: T1, Integrin alpha-4/beta-7 (Mus musculus); assay: Inhibition of alpha4beta7 assessed as inhibition of Mn(2+)-activated adhesion of mouse TK-1 T cells to mouse MAdCAM-1 at <5 to 10 uM incubated for 1 hr by cell adhesion assay; how it was run: as §1
[4] = molecular target: T1, Integrin alpha-4/beta-7 (Mus musculus); assay: Inhibition of alpha4beta7 assessed as inhibition of Mn(2+)-activated adhesion of mouse TK-1 T cells to mouse MAdCAM-1 at 25 uM incubated for 1 hr by cell adhesion assay; how it was run: as §1
Integrin alpha-4/beta-7 = molecular target: T2, Integrin alpha-4/beta-7 (Mus musculus, UniProt P26011+Q00651); assay: Inhibition of alpha4beta7 assessed as inhibition of Mn(2+)-activated adhesion of mouse TK-1 T cells to mouse MAdCAM-1 incubated for 1 hr by cell adhesion assay
T2 sequence (Q00651 whole entry): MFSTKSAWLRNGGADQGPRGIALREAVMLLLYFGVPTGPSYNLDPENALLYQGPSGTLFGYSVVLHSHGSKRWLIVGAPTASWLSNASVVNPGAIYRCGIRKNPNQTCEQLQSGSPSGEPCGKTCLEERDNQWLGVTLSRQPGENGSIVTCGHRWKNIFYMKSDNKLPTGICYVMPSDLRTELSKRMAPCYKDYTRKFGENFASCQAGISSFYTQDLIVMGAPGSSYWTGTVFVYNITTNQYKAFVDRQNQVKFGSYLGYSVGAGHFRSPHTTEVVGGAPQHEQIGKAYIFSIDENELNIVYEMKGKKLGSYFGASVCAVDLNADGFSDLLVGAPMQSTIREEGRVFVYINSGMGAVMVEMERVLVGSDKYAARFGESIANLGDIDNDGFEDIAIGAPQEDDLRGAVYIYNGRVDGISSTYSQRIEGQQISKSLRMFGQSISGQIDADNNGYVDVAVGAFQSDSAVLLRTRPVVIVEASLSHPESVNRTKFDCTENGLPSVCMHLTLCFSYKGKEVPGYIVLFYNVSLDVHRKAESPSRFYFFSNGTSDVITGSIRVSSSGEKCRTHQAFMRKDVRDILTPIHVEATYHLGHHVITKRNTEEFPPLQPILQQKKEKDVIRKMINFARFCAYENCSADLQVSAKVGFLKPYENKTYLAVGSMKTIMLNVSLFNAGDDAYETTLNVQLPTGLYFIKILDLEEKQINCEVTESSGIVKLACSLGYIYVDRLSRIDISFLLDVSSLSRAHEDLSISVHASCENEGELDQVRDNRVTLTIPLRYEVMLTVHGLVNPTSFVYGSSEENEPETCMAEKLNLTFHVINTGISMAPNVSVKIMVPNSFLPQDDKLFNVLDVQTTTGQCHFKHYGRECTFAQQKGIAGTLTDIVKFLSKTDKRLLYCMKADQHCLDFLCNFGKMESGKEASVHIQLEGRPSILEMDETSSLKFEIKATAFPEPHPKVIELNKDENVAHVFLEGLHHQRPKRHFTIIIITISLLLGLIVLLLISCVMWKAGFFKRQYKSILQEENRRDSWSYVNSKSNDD
T2 sequence (P26011 whole entry): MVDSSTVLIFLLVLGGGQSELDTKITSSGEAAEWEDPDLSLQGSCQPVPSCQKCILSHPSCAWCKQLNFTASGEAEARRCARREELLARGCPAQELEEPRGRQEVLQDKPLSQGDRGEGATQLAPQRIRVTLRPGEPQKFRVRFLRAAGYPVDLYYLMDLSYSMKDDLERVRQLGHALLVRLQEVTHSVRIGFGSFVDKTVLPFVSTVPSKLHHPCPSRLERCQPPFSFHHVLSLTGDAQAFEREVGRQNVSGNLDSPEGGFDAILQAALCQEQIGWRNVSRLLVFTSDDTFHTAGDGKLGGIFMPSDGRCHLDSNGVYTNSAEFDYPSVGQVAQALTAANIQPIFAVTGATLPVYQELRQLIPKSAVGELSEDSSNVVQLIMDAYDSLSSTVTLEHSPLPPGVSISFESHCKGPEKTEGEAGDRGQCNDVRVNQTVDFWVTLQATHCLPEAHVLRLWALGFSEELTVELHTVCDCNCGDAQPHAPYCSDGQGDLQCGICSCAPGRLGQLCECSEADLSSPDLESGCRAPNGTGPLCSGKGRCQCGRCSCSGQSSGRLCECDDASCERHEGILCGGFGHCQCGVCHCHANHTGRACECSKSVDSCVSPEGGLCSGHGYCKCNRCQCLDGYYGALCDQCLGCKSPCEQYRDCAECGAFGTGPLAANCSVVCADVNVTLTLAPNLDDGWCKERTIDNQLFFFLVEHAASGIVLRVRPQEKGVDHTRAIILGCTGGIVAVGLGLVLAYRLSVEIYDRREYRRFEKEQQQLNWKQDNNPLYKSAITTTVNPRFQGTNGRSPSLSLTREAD
How it was run: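 TK-1 cells (mouse AKR/Cum CD8+ α4β7+/α4β1− T lymphoma), cultured at 37 °C in RPMI 1640 with 10% FCS and 0.05 mM β-mercaptoethanol. HBSS/10 mM Hepes buffer; cells preincubated with peptide 1 h at room temperature, then activated with MnCl2 to 2 mM. Added at 10⁶ cells/well to glass slides coated with mouse MAdCAM-1-Fc (10 µg/ml, 4 °C overnight, FBS-blocked); adhesion 30 min at room temperature.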

| SMILES | inhibition [1] [%] | inhibition [2] [%] | inhibition [3] | inhibition [4] | IC50 (Integrin alpha-4/beta-7) [µM] |
| --- | --- | --- | --- | --- | --- |
| N=C(N)NCCC[C@H](NC(=O)CCCC[C@@H]1SC[C@@H]2NC(=O)N[C@@H]21)C(=O)N[C@@H](CCCNC(=N)N)C(=O)N[C@@H](CCCNC(=N)N)C(=O)N[C@@H](CCCNC(=N)N)C(=O)N[C@@H](CCCNC(=N)N)C(=O)N[C@@H](CCCNC(=N)N)C(=O)N[C@@H](CCCNC(=N)N)C(=O)N[C@@H](CCCNC(=N)N)C(=O)N[C@@H](CCC(=O)O)C(=O)N[C@@H](CCCNC(=N)N)C(=O)N[C@@H](Cc1ccc(-c2ccccc2)cc1)C(=O)O (Biotin-RRRRRRRRER[Bip]-OH) | 91.3 | 80.2 | Active | Active | 7.3 |
| N=C(N)NCCC[C@H](NC(=O)[C@H](CCCNC(=N)N)NC(=O)[C@H](CCCNC(=N)N)NC(=O)[C@H](CCCNC(=N)N)NC(=O)[C@H](CCCNC(=N)N)NC(=O)[C@H](CCCN=C(N)N)NC(=O)[C@H](CCCN=C(N)N)NC(=O)[C@H](CCCN=C(N)N)NC(=O)CCCC[C@@H]1SC[C@@H]2NC(=O)N[C@@H]21)C(=O)N[C@@H](CCC(=O)O)C(=O)N[C@@H](CCCN=C(N)N)C(=O)N[C@@H](Cc1ccc(C2CCCCC2)cc1)C(=O)O (Biotin-RRRRRRRRER[X1]-OH) |  |  |  |  | 19 |
| CCc1ccc(-c2ccc(C[C@H](NC(=O)[C@H](CCCNC(=N)N)NC(=O)[C@H](CCC(=O)O)NC(=O)[C@H](CCCNC(=N)N)NC(=O)[C@H](CCCNC(=N)N)NC(=O)[C@H](CCCNC(=N)N)NC(=O)[C@H](CCCNC(=N)N)NC(=O)[C@H](CCCNC(=N)N)NC(=O)[C@H](CCCNC(=N)N)NC(=O)[C@H](CCCNC(=N)N)NC(=O)[C@H](CCCNC(=N)N)NC(=O)CCCC[C@@H]3SC[C@@H]4NC(=O)N[C@@H]43)C(=O)O)cc2)cc1 (Biotin-RRRRRRRRER[X2]-OH) | 74.2 | 58 | Active | Active | 14.3 |
